Results published in ChEMBL document CHEMBL2390926, “Identification of novel FLT3 kinase inhibitors” (Eur J Med Chem, 2013).
The source made the active and inactive calls. The rule behind the calls is not given here.

How the values were obtained:
BaF3 [1] = assay: Cytotoxicity against mouse BA/F3 cells transfected with FLT3-ITD-F691l at 1 uM after 24 hrs by plate reader analysis; format: functional, cell-based
BaF3 [2] = assay: Cytotoxicity against mouse BA/F3 cells transfected with […] at 1 uM after 24 hrs by plate reader analysis; format: functional, cell-based
[3] = target: T1, Non-receptor tyrosine-protein kinase TNK1 (Homo sapiens) (UniProt Q13470); assay: Inhibition of TNK1 (unknown origin) transfected in mouse Ba/F3 cells at 5 uM after 24 hrs; format: cell-based; details: BaF3
T1 sequence (whole entry): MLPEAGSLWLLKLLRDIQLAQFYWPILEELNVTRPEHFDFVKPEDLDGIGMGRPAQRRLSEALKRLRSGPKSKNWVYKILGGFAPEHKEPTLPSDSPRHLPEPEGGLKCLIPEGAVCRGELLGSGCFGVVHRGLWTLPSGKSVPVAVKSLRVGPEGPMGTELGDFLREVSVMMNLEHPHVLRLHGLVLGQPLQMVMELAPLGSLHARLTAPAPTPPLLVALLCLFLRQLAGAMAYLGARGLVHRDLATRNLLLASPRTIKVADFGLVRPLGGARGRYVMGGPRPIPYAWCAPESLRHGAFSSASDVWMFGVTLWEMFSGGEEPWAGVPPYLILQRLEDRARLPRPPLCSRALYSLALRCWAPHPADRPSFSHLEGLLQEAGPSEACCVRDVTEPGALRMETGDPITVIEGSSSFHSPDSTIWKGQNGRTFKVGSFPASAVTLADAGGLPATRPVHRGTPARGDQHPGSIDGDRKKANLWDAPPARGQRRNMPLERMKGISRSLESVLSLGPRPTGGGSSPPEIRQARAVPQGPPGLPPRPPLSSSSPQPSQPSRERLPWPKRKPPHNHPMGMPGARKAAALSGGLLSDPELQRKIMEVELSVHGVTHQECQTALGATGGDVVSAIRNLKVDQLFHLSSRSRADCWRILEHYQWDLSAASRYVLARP

[4] = target: Proto-oncogene tyrosine-protein kinase Src (Homo sapiens) (UniProt P12931); assay: Inhibition of SRC (unknown origin) transfected in mouse Ba/F3 cells at 5 uM after 24 hrs; format: cell-based; details: BaF3
[5] = target: Proto-oncogene tyrosine-protein kinase ROS (Homo sapiens) (UniProt P08922); assay: Inhibition of ROS1 (unknown origin) transfected in mouse Ba/F3 cells at 5 uM after 24 hrs; format: cell-based; details: BaF3
[6] = target: T2, Megakaryocyte-associated tyrosine-protein kinase (Homo sapiens) (UniProt P42679); assay: Inhibition of MATK1 (unknown origin) transfected in mouse Ba/F3 cells at 5 uM after 24 hrs; format: cell-based; details: BaF3
T2 sequence (whole entry): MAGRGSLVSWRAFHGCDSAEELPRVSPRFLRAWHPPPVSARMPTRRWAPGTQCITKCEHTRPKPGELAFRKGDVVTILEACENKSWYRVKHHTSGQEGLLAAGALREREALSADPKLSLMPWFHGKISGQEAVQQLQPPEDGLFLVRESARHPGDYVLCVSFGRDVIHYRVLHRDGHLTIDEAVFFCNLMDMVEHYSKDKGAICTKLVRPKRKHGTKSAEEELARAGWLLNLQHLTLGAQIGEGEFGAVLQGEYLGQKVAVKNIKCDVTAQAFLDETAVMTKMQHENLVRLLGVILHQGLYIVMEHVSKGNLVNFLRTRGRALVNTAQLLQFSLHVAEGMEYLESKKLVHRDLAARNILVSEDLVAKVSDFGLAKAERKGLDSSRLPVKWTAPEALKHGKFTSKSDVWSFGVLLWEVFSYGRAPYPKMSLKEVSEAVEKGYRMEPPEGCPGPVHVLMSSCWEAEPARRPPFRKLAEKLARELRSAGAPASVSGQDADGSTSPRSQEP

[7] = target: Leukocyte tyrosine kinase receptor (Homo sapiens) (UniProt P29376); assay: Inhibition of LTK (unknown origin) transfected in mouse Ba/F3 cells at 5 uM after 24 hrs; format: cell-based; details: BaF3
[8] = target: Insulin-like growth factor 1 receptor (Homo sapiens) (UniProt P08069); assay: Inhibition of IGF1R (unknown origin) transfected in mouse Ba/F3 cells at 5 uM after 24 hrs; format: cell-based; details: BaF3
Summary of the method: (§1)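 Kinase specificity panel: each Ba/F3 line transformed with one of 24 tyrosine kinases depends on that kinase to grow. Cells were given compound at 1 or 5 µM for 24 h, with DMSO as comparator. Percentage growth was read by ATP-lite luminescence and reported as mean ± SEM.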

[9] = target: Receptor tyrosine-protein kinase erbB-2 (Homo sapiens) (UniProt P04626); assay: Inhibition of ERBB2 (unknown origin) transfected in mouse Ba/F3 cells at 5 uM after 24 hrs; format: cell-based; details: BaF3; summary of the method: as §1
[10] = target: Ephrin type-A receptor 7 (Homo sapiens) (UniProt Q15375); assay: Inhibition of EPHA7 (unknown origin) transfected in mouse Ba/F3 cells at 5 uM after 24 hrs; format: cell-based; details: BaF3; summary of the method: as §1
[11] = target: Ephrin type-A receptor 2 (Homo sapiens) (UniProt P29317); assay: Inhibition of EPHA2 (unknown origin) transfected in mouse Ba/F3 cells at 5 uM after 24 hrs; format: cell-based; details: BaF3; summary of the method: as §1
Chain of Ephrin type-A receptor 2 (Homo sapiens) (P29317 whole entry): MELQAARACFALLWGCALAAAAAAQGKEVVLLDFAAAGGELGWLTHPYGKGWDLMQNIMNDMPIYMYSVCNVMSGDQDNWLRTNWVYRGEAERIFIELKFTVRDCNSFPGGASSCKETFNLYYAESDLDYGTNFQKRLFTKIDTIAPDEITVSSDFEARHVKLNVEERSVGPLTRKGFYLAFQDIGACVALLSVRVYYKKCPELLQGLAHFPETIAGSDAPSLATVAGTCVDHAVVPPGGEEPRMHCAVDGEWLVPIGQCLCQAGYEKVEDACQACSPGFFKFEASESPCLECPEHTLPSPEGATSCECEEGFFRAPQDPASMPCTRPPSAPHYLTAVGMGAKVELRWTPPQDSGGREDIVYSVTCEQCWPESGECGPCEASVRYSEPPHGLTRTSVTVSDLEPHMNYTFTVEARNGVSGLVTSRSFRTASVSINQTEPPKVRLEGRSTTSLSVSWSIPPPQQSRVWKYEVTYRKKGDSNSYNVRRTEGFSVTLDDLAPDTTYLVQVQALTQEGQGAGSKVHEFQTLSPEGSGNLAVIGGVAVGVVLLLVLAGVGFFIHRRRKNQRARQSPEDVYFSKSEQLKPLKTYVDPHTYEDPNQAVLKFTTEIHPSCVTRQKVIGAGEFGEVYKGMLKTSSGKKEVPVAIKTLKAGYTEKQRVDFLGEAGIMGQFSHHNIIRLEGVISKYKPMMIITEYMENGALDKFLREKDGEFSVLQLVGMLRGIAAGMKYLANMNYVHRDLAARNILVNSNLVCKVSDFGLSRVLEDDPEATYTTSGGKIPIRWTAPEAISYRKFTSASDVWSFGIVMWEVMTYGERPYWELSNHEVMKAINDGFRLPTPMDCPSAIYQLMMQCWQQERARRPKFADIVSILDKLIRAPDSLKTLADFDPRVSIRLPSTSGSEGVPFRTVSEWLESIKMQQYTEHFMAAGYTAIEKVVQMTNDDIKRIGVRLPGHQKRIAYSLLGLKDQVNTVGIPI

Chain of Proto-oncogene tyrosine-protein kinase ROS (Homo sapiens) (P08922 whole entry): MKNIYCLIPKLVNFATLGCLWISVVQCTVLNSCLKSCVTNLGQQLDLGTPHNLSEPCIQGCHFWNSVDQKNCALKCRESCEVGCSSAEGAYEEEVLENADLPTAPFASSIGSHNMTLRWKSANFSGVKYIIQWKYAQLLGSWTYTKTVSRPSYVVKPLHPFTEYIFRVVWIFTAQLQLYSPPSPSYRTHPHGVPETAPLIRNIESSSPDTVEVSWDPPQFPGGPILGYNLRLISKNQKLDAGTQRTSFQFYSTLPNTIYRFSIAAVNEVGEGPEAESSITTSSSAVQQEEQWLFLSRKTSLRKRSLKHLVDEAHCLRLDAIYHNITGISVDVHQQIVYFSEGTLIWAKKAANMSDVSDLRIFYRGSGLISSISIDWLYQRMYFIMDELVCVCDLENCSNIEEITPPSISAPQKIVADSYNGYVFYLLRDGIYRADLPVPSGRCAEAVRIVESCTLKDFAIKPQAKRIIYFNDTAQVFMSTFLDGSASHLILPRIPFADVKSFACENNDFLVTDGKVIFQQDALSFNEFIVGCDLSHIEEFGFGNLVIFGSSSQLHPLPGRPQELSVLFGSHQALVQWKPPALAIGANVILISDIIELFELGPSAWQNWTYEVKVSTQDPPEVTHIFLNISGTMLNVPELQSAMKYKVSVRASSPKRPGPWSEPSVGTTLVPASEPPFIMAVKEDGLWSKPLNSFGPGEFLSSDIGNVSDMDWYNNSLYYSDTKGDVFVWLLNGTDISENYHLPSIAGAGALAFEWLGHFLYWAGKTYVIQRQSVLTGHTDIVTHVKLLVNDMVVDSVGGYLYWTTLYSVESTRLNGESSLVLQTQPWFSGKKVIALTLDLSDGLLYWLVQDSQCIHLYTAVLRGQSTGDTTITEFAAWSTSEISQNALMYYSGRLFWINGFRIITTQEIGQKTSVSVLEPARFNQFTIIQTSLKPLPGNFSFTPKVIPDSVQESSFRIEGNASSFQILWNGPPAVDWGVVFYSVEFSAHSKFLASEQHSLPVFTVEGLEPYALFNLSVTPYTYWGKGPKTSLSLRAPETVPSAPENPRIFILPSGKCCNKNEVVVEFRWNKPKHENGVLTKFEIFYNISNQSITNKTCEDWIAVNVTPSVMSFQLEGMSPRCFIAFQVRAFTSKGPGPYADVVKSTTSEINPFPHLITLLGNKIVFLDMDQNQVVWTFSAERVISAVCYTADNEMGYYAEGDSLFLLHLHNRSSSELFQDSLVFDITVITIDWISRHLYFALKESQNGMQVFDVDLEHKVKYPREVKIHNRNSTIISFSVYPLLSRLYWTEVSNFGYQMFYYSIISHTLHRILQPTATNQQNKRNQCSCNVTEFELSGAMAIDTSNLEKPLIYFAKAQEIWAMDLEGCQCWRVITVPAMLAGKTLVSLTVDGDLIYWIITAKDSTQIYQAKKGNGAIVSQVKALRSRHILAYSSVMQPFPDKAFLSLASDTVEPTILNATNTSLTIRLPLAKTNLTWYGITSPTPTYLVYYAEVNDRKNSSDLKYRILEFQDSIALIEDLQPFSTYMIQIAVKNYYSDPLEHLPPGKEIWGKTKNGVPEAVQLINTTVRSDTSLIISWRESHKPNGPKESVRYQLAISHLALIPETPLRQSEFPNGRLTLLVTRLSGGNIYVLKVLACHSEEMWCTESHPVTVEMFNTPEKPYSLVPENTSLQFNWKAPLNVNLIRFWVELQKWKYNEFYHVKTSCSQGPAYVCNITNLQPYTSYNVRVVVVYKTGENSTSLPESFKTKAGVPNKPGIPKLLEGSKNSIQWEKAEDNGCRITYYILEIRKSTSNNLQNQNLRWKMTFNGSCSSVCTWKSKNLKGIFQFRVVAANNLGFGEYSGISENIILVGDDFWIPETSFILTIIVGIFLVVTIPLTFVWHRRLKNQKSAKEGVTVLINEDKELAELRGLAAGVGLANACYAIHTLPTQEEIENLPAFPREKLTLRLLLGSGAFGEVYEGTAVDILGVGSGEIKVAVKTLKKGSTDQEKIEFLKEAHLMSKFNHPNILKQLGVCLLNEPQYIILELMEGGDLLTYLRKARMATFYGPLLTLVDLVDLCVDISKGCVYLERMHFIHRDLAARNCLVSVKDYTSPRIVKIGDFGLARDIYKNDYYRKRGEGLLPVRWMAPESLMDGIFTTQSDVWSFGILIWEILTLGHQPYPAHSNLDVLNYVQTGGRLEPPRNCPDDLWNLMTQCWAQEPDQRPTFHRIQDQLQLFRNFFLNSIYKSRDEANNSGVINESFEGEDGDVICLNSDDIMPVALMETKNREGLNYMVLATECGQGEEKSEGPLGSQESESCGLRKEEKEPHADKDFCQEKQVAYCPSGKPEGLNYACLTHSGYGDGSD
Chain of Proto-oncogene tyrosine-protein kinase Src (Homo sapiens) (P12931 2-536 limits assumed): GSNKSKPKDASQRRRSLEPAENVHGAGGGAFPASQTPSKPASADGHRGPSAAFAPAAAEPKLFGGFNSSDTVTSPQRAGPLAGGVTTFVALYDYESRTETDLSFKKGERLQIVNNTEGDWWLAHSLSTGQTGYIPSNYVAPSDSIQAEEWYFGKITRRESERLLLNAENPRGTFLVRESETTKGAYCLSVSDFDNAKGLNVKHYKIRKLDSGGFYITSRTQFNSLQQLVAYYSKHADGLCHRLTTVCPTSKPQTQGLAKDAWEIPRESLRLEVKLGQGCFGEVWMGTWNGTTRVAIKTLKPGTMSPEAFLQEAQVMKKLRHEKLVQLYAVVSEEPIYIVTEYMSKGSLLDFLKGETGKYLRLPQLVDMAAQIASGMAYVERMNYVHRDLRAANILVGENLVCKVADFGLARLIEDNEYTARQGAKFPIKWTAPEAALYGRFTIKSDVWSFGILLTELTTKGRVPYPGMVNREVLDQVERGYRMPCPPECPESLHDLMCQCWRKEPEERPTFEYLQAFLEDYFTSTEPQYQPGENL
Chain of Receptor tyrosine-protein kinase erbB-2 (Homo sapiens) (P04626 whole entry): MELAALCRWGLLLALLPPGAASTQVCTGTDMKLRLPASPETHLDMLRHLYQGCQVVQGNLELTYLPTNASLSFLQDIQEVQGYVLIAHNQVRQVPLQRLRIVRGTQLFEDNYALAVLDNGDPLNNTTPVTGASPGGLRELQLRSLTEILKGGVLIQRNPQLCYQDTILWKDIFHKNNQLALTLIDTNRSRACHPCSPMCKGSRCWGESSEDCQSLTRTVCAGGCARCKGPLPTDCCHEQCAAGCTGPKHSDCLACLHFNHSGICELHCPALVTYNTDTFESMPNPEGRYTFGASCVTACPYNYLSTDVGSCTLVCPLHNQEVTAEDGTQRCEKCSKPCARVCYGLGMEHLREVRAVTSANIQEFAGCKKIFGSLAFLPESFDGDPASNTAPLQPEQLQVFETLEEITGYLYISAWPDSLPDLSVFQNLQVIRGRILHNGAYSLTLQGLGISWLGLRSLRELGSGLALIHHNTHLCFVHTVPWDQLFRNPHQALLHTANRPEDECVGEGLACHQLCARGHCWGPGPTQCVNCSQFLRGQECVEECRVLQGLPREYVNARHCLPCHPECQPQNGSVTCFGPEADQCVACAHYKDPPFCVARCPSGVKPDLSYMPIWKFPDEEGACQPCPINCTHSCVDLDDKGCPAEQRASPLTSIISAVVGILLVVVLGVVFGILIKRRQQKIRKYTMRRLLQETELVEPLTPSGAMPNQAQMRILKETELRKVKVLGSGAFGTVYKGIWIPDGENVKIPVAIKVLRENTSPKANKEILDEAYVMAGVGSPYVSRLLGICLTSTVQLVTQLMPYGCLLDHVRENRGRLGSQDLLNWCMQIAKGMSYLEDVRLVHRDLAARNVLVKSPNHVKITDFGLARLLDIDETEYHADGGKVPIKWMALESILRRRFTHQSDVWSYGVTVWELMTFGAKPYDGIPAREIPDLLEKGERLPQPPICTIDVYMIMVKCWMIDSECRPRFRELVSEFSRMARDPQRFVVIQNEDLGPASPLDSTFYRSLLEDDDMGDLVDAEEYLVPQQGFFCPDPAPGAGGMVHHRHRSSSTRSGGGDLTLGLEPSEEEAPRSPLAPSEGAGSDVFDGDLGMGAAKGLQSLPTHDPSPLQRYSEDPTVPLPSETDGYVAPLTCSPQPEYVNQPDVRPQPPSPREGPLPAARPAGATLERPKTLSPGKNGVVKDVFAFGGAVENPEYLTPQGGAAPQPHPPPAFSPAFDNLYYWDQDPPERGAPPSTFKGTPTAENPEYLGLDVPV

inhibition [3] | inhibition [4] | inhibition [5] | inhibition [6] | inhibition [7] | inhibition [8] | inhibition [9] | inhibition [10] | inhibition [11] | Structure (SMILES) | Activity (BaF3 [1]) | Activity (BaF3 [2])
 |  |  |  |  |  |  |  |  | COc1ccc(C(=O)Nc2cc(-c3ccccc3)[nH]n2)cc1 | Active | Active
inactive | Active | Active | inactive | inactive | inactive | inactive | inactive | inactive | Fc1ccc(-c2n[nH]cc2-c2ccncc2)cc1Cl |  | 
inactive | inactive | inactive | inactive | inactive | inactive | inactive | inactive | inactive | Cc1ccc(-n2cnc3cc(Nc4nnc(C)c5ccccc45)ccc32)cc1 | Active | Active
